ChEMBL document CHEMBL1121602, “Analogues of 8-[[6-(diethylamino) hexyl]amino]-6-methoxy-4-methylquinoline as candidate antileishmanial agents” (1980)
Active and inactive are the calls of the source. No cut-off for these calls is given here.

Tests used:
[1] = G index = SD90 for meglumine antimoniate / SD90 for the compound; type: functional
Procedure, shortened: (§1)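 L. donovani infection in hamsters, following an earlier-cited protocol. Meglumine antimoniate was the reference drug. A G index, the activity of each test agent relative to the reference, was calculated from the dose-response data.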

Cricetinae gen. sp. [2] = test: Antileishmanial activity against Leishmania donovani in hamsters at a concentration of 13 mg/kg; type: functional; procedure, shortened: as §1
Cricetinae gen. sp. [3] = test: Antileishmanial activity against Leishmania donovani in hamsters at a concentration of 52 mg/kg; type: functional; procedure, shortened: as §1
Cricetinae gen. sp. [4] = test: Antileishmanial activity against Leishmania donovani in hamsters at a concentration of 0.81 mg/kg; type: functional; procedure, shortened: as §1
Cricetinae gen. sp. [5] = test: Antileishmanial activity against Leishmania donovani in hamsters at a concentration of 13 mg/kg (toxic); type: functional; procedure, shortened: as §1
Cricetinae gen. sp. [6] = test: Antileishmanial activity against Leishmania donovani in hamsters at a concentration of 0.20 mg/kg; type: functional; conditions: dose 0.2 mg/kg; procedure, shortened: as §1
Cricetinae gen. sp. [7] = test: Antileishmanial activity against Leishmania donovani in hamsters at a concentration of 0.05 mg/kg; type: functional; procedure, shortened: as §1
Cricetinae gen. sp. [8] = test: Antileishmanial activity against Leishmania donovani in hamsters at a concentration of 0.81 mg/kg; I = inactive; type: functional, organism-based; set-up: dose 0.81 mg/kg; procedure, shortened: as §1
Cricetinae gen. sp. [9] = test: Antileishmanial activity against Leishmania donovani in hamsters at a concentration of 208 mg/kg.; type: functional; procedure, shortened: as §1
Cricetinae gen. sp. [10] = test: Antileishmanial activity against Leishmania donovani in hamsters at a concentration of 13 mg/kg; I = inactive; type: functional, organism-based; set-up: dose 13 mg/kg; procedure, shortened: as §1

Work on `CCN(CCO)CCCCCCNc1cc(OC)cc2c(C)ccnc12.Cl` yielded a G Index [1] of 3.4, a Supression (Cricetinae gen. sp. [2]) of 79.2% and a Supression (Cricetinae gen. sp. [3]) of 95.4%.
For `COc1cc(NCCCCCC(C)NC(C)C)c2nccc(C)c2c1.Cl` (stereo unspecified), the G Index [1] was 300, the Supression (Cricetinae gen. sp. [4]) was 100% and the Supression (Cricetinae gen. sp. [5]) was 95.4%. It also gave a Supression (Cricetinae gen. sp. [6]) of 97.3%.
In the case of `CCN(CC)CCCCCCCNc1cc(OC)cc2c(C)ccnc12.Cl.Cl`, the G Index [1] is reported as 96.8, the Supression (Cricetinae gen. sp. [4]) is reported as 99.8% and the Supression (Cricetinae gen. sp. [2]) is reported as 100%. For the same compound, the Supression (Cricetinae gen. sp. [6]) was 73.1%.
`CCCN(CCC)CCCCCCNc1cc(OC)cc2c(C)ccnc12.Cl` showed a G Index [1] of 333, a Supression (Cricetinae gen. sp. [4]) of 99.9% and a Supression (Cricetinae gen. sp. [7]) of 31%. It also gave a Supression (Cricetinae gen. sp. [6]) of 99.9%.
Work on `CCN(CC)CCCCCCNc1cc(OC)cc2c(C)ccnc12` [SITAMAQUINE] yielded a G Index [1] of 474, a Supression (Cricetinae gen. sp. [4]) of 100% and a Supression (Cricetinae gen. sp. [7]) of 83.7%. It also gave a Supression (Cricetinae gen. sp. [6]) of 99.6%.
`CCN(C(C)C)C(C)CCCCCNc1cc(OC)cc2c(C)ccnc12.Cl.Cl` (stereo unspecified) showed a Supression (Cricetinae gen. sp. [4]) of 100%, a Supression (Cricetinae gen. sp. [5]) of 95.4% and a Supression (Cricetinae gen. sp. [6]) of 97.3%.
`CCN(CC)CCCCCCNc1cc(OC)c(OC)c2c(C)ccnc12.Cl.Cl` showed a G Index [1] of 401, a Supression (Cricetinae gen. sp. [4]) of 100% and a Supression (Cricetinae gen. sp. [2]) of 99.9%. It also gave a Supression (Cricetinae gen. sp. [7]) of 68% and a Supression (Cricetinae gen. sp. [6]) of 100%.
With `CCN(CC)CCCCCCNc1cc(OC)cc2c(C)cc(O)nc12` the Supression (Cricetinae gen. sp. [8]) was “inactive”, the Supression (Cricetinae gen. sp. [9]) was 62.8% and the Supression (Cricetinae gen. sp. [10]) was “inactive”.
`COc1cc(NCCCCCCN(C(C)C)C(C)C)c2nccc(C)c2c1.Cl.Cl` gave a G Index [1] of 310, a Supression (Cricetinae gen. sp. [4]) of 100% and a Supression (Cricetinae gen. sp. [2]) of 97.5%. For the same compound, the Supression (Cricetinae gen. sp. [7]) was 20.2% and the Supression (Cricetinae gen. sp. [6]) was 97.4%.
With `COc1cc(NCCCCCCNCCO)c2nccc(C)c2c1.Cl` the G Index [1] was 300 and the Supression (Cricetinae gen. sp. [2]) was 99.9%.
For `CCN(CC)CCCCCNc1cc(OC)cc2c(C)ccnc12`, the G Index [1] was 178, the Supression (Cricetinae gen. sp. [4]) was 100% and the Supression (Cricetinae gen. sp. [2]) was 100%. For the same compound, the Supression (Cricetinae gen. sp. [3]) was 100% and the Supression (Cricetinae gen. sp. [6]) was 91.5%.
With `COc1cc(NCCCCCCNC2CCC2)c2nccc(C)c2c1.Cl` the G Index [1] was 188, the Supression (Cricetinae gen. sp. [4]) was 99.2% and the Supression (Cricetinae gen. sp. [2]) was 100%. For the same compound, the Supression (Cricetinae gen. sp. [3]) was 100%.
